ChEMBL document CHEMBL3822425, “Isatin Derived Spirocyclic Analogues with α-Methylene-γ-butyrolactone as Anticancer Agents: A Structure-Activity Relationship Study” (J Med Chem, 2016)
Values belong to the compound of their own block, whether it stands above or below them. The source made the active and inactive calls. The rule behind the calls is not given here.

Columns and labels:
[1] = test system: A2780; assay: Cytotoxicity against human A2780 cells assessed as cell growth inhibition after 3 days by presto blue dye based plate reader method; assay type: functional; settings: A2780, 72 h
Summary of the method: (§1)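 Cells in DMEM high glucose/10% FBS (A2780 in RPMI/10% FBS), 4,000 per well, overnight, then 40 to 0.039 µM or vehicle, 24, 48, 72 h at 37°C, 5% CO2; PrestoBlue 15 min, fluorescence 560ex/590em; growth as 100×[(T−Tz)/(C−Tz)] per NCI algorithm.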

[2] = test system: A549; assay: Inhibition of TNFalpha-induced IKKbeta-mediated NF-kappaB activity in human A549 cells at 10 uM after 2 hrs followed by TNFalpha addition for 7 hrs by ONE-Glo Luciferase reporter based luminescence assay; assay type: cell-based
Summary of the method: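 A549 luciferase cells grown 5 passages without TNFα then 2 passages with or without 5 ng/mL TNFα; 50,000 per well overnight; 10 µM compound 2 h; then 20 ng/mL TNFα 7 h; PrestoBlue 10 min (560ex/590em) viability; ONE-Glo 10 min, luminescence 1000 ms.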

[3] = test system: MDA-MB-231; assay: Cytotoxicity against human MDA-MB-231 cells assessed as cell growth inhibition after 3 days by presto blue dye based plate reader method; assay type: functional; summary of the method: as §1
[4] = Cytotoxicity against human MIAPaCa2 cells assessed as cell growth inhibition after 3 days by presto blue dye based plate reader method; assay type: functional; settings: MIA PaCa-2, 72 h; summary of the method: as §1
[5] = test system: SW480; assay: Cytotoxicity against human SW480 cells assessed as cell growth inhibition after 3 days by presto blue dye based plate reader method; assay type: functional; settings: SW480, 72 h
[6] = test system: A549; assay: Inhibition of TNFalpha-induced IKKbeta-mediated NF-kappaB activity in human A549 cells at 10 uM after 2 hrs followed by TNFalpha addition for 7 hrs by ONE-Glo Luciferase reporter based luminescence assay
[7] = biological target: T1, serum albumin (Homo sapiens, UniProt P02768); assay: Binding affinity to human serum albumin assessed as half life by MS analysis; assay type: ADME
[8] = biological target: T1, serum albumin; assay: Binding affinity to human serum albumin assessed as half life by HPLC analysis; assay type: ADME
[9] = test system: HeLa; assay: Cytotoxicity against human HeLa cells expressing GFP assessed as cell growth inhibition after 3 days by presto blue dye based plate reader method; assay type: functional; settings: 72 h; summary of the method: as §1
[10] = biological target: T2, Inhibitor of nuclear factor kappa-B kinase subunit beta (Homo sapiens) (UniProt O14920); assay: Covalent inhibition of IKKbeta (unknown origin) at 10 uM after 1 hr by rhodamine azide dye based SDS-PAGE method
T2 sequence (whole entry): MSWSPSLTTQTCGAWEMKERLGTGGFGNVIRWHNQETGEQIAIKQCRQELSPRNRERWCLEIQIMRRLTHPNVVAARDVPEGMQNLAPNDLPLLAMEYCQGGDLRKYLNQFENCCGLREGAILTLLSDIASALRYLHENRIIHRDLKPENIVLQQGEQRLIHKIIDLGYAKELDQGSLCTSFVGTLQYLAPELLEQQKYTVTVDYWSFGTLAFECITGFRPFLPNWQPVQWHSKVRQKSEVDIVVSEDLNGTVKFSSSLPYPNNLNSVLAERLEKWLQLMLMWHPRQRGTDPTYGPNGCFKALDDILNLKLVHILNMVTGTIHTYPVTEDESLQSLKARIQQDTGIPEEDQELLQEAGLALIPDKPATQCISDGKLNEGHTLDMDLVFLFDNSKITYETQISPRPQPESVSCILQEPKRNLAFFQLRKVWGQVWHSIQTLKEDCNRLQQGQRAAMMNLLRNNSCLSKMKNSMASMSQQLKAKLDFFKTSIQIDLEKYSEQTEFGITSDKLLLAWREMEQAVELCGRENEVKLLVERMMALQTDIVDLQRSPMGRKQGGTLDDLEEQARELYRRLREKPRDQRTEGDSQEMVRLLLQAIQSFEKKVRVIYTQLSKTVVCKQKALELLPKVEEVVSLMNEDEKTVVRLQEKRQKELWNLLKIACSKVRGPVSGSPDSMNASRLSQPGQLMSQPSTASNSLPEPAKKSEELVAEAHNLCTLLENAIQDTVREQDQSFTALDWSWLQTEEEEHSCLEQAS
Summary of the method: (§2)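 Purified IKKβ or p65 (250 ng in 200 µL) incubated 1 h with 10 µM alkyne probe; click reaction 1 h with 0.1 mM 5-TAMRA azide, 1 mM TCEP, 1 mM CuSO4, 0.1 mM TBTA; methanol precipitation, pellet in SDS buffer, 4-20% SDS-PAGE, fluorescence gel scanning.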

[11] = species: Homo sapiens; assay: Covalent inhibition of C-terminus truncated NF-kappaB p65 L15V/P180S/F309S/A439V/V462M mutant (unknown origin) at 10 uM after 1 hr by rhodamine azide dye based SDS-PAGE method; summary of the method: as §2
[12] = biological target: T2, Inhibitor of nuclear factor kappa-B kinase subunit beta (Homo sapiens); assay: Inhibition of IKKbeta in human MDA-MB-231 cells assessed as reduction in IkappaBalpha phosphorylation by Western blot analysis; assay type: cell-based
Summary of the method: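 MDA-MB-231 cytoplasmic fractions: swelling 30 min on ice in HEPES/KCl/EDTA/DTT buffer with inhibitors, 1.25% NP-40, centrifuged; lysates on 4-20% gels, PVDF, anti-phospho-IκBα and anti-IκBα, tubulin or GAPDH loading control, ECL detection.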

[13] = test system: MDA-MB-231; assay: Cytotoxicity against human MDA-MB-231 cells assessed as cell growth inhibition at 0.039 to 40 uM by presto blue dye based plate reader method; assay type: functional
[14] = test system: HeLa; assay: Induction of apoptosis in human HeLa cells assessed as PARP cleavage after 24 to 48 hrs by Western blot analysis; assay type: functional, cell-based
Summary of the method: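 Cells collected with media and trypsinized pellet combined, lysed in RIPA buffer (pH 8.0), 4-20% SDS-PAGE, Western blot with anti-PARP to detect cleavage; HeLa timepoint 48 h.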

[15] = test system: HeLa; assay: Anticlonogenic activity against human HeLa cells assessed as inhibition of colony formation after 2 to 7 days by crystal violet staining; assay type: functional, cell-based
Summary of the method: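 HeLa cells seeded at 500-1000 per well, grown 24 h, drug-treated 48 h at 37°C (DMSO control), then fresh medium for 7 days; methanol fixed 15 min, 0.1% crystal violet 30 min at room temperature, colonies over 50 cells counted.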

[16] = biological target: T2, Inhibitor of nuclear factor kappa-B kinase subunit beta (Homo sapiens); assay: Inhibition of IKKbeta in human MIAPaCa2 cells assessed as reduction in IkappaBalpha phosphorylation at 10 to 20 uM by Western blot analysis; assay type: cell-based; settings: MIA PaCa-2

T1 sequence (P02768 whole entry): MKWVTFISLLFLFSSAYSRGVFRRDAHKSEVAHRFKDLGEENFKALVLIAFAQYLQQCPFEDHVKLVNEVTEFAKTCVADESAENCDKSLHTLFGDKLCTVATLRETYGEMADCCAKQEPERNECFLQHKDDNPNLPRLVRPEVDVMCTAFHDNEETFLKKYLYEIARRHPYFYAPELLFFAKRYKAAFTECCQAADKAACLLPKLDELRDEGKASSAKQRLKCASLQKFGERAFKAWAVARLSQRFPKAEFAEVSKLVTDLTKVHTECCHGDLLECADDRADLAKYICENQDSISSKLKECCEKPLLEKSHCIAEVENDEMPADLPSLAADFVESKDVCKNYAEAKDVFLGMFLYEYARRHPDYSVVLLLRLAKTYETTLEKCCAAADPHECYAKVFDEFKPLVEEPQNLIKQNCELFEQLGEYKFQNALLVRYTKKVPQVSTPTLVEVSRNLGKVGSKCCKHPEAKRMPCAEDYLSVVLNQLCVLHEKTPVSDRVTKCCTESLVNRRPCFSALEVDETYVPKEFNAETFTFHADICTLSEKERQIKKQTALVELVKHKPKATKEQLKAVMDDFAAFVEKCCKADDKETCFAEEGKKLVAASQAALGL

SMILES: C=C1C(=O)OC2(C(=O)Nc3ccccc32)C1c1ccccc1 (stereo not drawn)
EC50 [1]: 3.8 µM

SMILES: C=C1CC(c2cccc3ccccc23)OC1=O (stereo not drawn)
inhibition [2]: 50%

SMILES: NC(=O)Nc1sc(-c2ccc(F)cc2)cc1C(N)=O
growth inhibition (GI) [3]: Active

half-life [7]: 37 min
half-life [8]: 66 min
SMILES: C=C1C(=O)O[C@@H]2C3O[C@]3(C)CC/C=C(\C)CC[C@@H]12 (stereo partly drawn)
IC50 [4]: 9.8 µM
IC50 [5]: 15.3 µM
inhibition [6]: > 95%
EC50 [1]: 12.9 µM
IC50 [9]: 5.7 µM

SMILES: C=C1CC(c2c(OCc3ccccc3)ccc3ccccc23)OC1=O (stereo not drawn)
inhibition [2]: < 25%

SMILES: C=C1CC2(OC1=O)C(=O)Nc1ccc(I)cc12 (stereo not drawn)
EC50 [1]: 2.2 µM

SMILES: C=C1CC(c2ccccc2)OC1=O (stereo not drawn)
inhibition [2]: 25%

SMILES: O=C(Nc1ccc(Br)cc1)Nc1ccc2nc(-c3ccco3)c(-c3ccco3)nc2c1
growth inhibition (GI) [3]: Active

SMILES: C=C1CC2(OC1=O)C(=O)N(Cc1ccccc1)c1ccccc12 (stereo not drawn)
EC50 [1]: 2.7 µM

inhibition [10]: Active
inhibition [11]: Active
SMILES: C#CCCN1C(=O)C2(CC(=C)C(=O)O2)c2ccccc21 (stereo not drawn)
EC50 [1]: 5.5 µM
inhibition [2]: 75%

SMILES: C=C1CC(c2ccc(OC)c(OCc3ccccc3)c2)OC1=O (stereo not drawn)
inhibition [2]: 25%

SMILES: C/C1=C\CC[C@@]2(C)O[C@H]2[C@H]2OC(=O)C(C)[C@@H]2CC1 (stereo partly drawn)
IC50 [4]: 84.3 µM
IC50 [5]: > 100 µM
inhibition [6]: 20%
EC50 [1]: > 100 µM
IC50 [9]: 66.1 µM

SMILES: C=C1CC2(OC1=O)C(=O)Nc1c([N+](=O)[O-])cc(Br)cc12 (stereo not drawn)
EC50 [1]: 2 µM

SMILES: C=C1CC(c2ccc(F)cc2)OC1=O (stereo not drawn)
inhibition [2]: 25%

SMILES: C=C1CC(c2ccc(OC)c(OC)c2)OC1=O (stereo not drawn)
inhibition [2]: 25%

SMILES: C=C1CC2(OC1=O)C(=O)Nc1ccc(OC)cc12 (stereo not drawn)
EC50 [1]: 3.1 µM

SMILES: C=C1CC2(OC1=O)C(=O)N(C)c1ccccc12 (stereo not drawn)
EC50 [1]: 3.9 µM

SMILES: C=C1CC(c2c(OC)ccc3ccccc23)OC1=O (stereo not drawn)
inhibition [2]: Active

SMILES: C=C1CC(c2ccc(OC)cc2)OC1=O (stereo not drawn)
inhibition [2]: 25%

inhibition [12]: Active
SMILES: C=C(CC1(O)C(=O)Nc2ccccc21)C(=O)OC (stereo not drawn)
inhibition [6]: Active

SMILES: C=C1CC(c2cccc(Br)n2)OC1=O (stereo not drawn)
inhibition [2]: 50%

SMILES: C=CC(=O)N1CCC[C@@H](n2nc(-c3ccc(Oc4ccccc4)cc3)c3c(N)ncnc32)C1 [IBRUTINIB]
IC50 [4]: 16.6 µM
IC50 [5]: 25.6 µM
EC50 [1]: 20.1 µM
IC50 [9]: 16.8 µM

SMILES: C=C1CC(c2ccc(C3CC(=C)C(=O)O3)cc2)OC1=O (stereo not drawn)
inhibition [2]: Active

SMILES: N#Cc1c(C2CCNCC2)cc(-c2c(O)cccc2OCC2CC2)nc1N
growth inhibition (GI) [3]: Active

SMILES: CCC(=O)N1CCC[C@@H](n2nc(-c3ccc(Oc4ccccc4)cc3)c3c(N)ncnc32)C1
IC50 [4]: 8.2 µM
IC50 [5]: 13.4 µM
EC50 [1]: 15.2 µM
IC50 [9]: 15.1 µM

SMILES: Cc1ccc(C)c2c1NC(=O)C21CC(C)C(=O)O1 (stereo not drawn)
IC50 [4]: > 100 µM
IC50 [5]: > 100 µM
EC50 [1]: > 100 µM
IC50 [9]: > 100 µM

SMILES: C=C1CC(c2ccc(OCc3ccccc3)cc2)OC1=O (stereo not drawn)
inhibition [2]: 25%

SMILES: C=C1CC(c2cccc(C(F)(F)F)c2)OC1=O (stereo not drawn)
inhibition [2]: 25%

inhibition [16]: inactive
inhibition [12]: inactive
SMILES: CC1CC2(OC1=O)C(=O)Nc1ccccc12 (stereo not drawn)
growth inhibition (GI) [13]: inactive
growth inhibition (GI) [3]: inactive
inhibition [6]: 5%
Activity [14]: inactive
inhibition [15]: inactive

SMILES: C=C1CC(c2cccc(OC)c2)OC1=O (stereo not drawn)
inhibition [2]: 25%

SMILES: C=C1CC(c2ccccn2)OC1=O (stereo not drawn)
inhibition [2]: < 25%

SMILES: C=C1CC(c2ccnc3ccccc23)OC1=O (stereo not drawn)
inhibition [2]: inactive

SMILES: C=C1CC(c2cccc(OCc3ccccc3)c2)OC1=O (stereo not drawn)
inhibition [2]: 25%

SMILES: C=C1CC(c2ccc3ccccc3c2)OC1=O (stereo not drawn)
inhibition [2]: 50%
